For series [1], the target named is Transcription factor p65 (Homo sapiens) (UniProt Q04206). The series is described as follows: Inhibition of NF-kappaB p65 (unknown origin) by ELISA. A general note: An ELISA detects its analyte on a solid surface through an enzyme-linked reagent.
Series [2] can be described thus: Cytotoxicity against human CCD-112CoN cells. The following applies: read-out: ED50 (the source's name). Format: cell-based.
Another series concerns HT-29. Nature of the series: Cytotoxicity against human HT-29 cells. The series is classed as functional. The following applies: read-out: ED50 (the source's name). The gist of the method:
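HT-29 human colon cancer cells, run by a previously described protocol on all isolates. Growth inhibition was reported as ED50, and a positive control compound was run alongside.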

Transcription factor p65 (Homo sapiens), sequence (Q04206 whole entry): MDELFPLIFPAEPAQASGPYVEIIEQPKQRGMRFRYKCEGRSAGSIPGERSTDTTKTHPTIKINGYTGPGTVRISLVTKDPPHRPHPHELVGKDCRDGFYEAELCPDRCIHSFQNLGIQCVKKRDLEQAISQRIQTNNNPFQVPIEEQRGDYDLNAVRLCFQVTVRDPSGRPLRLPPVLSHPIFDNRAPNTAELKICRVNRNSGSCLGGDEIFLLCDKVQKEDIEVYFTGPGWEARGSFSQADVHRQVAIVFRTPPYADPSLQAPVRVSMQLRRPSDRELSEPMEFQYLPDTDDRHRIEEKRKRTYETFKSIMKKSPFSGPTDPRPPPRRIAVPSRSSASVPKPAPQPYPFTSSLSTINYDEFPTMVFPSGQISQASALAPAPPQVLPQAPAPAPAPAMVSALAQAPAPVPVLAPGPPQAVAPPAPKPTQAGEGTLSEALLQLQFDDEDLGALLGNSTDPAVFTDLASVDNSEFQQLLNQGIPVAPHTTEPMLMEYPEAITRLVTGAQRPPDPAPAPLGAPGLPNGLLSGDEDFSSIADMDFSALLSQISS

`COC(=O)[C@H]1[C@@H](O)[C@@]2(O)c3c(OC)cc(OC)cc3O[C@@]2(c2ccc3c(c2)OCO3)[C@@H]1c1ccccc1` gave an ED50 in series [1] of 3.54 µM. In addition, the CC50 in series [2] was more than 50 µM. The EC50 with HT-29 (Homo sapiens, HT-29) came out at 2 nM.
For the compound `COC(=O)[C@H]1[C@@H](OC=O)[C@@]2(O)c3c(OC)cc(OC)cc3O[C@@]2(c2ccc3c(c2)OCO3)[C@@H]1c1ccccc1`, the CC50 in series [2] is more than 50 µM. The EC50 in the series on HT-29 (Homo sapiens, HT-29) was found to be 56 nM.
As to `COC(=O)[C@H]1[C@@H](O)[C@@]2(OC)c3c(OC)cc(OC)cc3O[C@@]2(c2ccc(OC)cc2)[C@@H]1c1ccccc1`, the ED50 in series [1] is more than 20 µM. Also, in series [2], the CC50 was more than 50 µM. The EC50 in the series on HT-29 (Homo sapiens, HT-29) came to 4900 nM.
`CC(C)[C@H]1CC[C@]2(C)C(=O)CCC(C=O)=C[C@H]12` yielded an ED50 in series [1] of 0.005 µM. Further, the EC50 in the series on HT-29 (Homo sapiens, HT-29) was more than 20000 nM.
`CC1=CC(=O)CC(C)(C)[C@H]1CC[C@H](O)CO` showed an ED50 in series [1] of more than 20 µM. Also, the EC50 in the series on HT-29 (Homo sapiens, HT-29) was more than 10000 nM.
For `C=C(CC[C@@H](CO)[C@H]1CC[C@@]2(C)[C@@H]3CC[C@H]4C(C)(C)[C@@H](O)CC[C@@]45C[C@@]35CC[C@]12C)C(C)C`, in that order: more than 20 µM and more than 10000 nM.
In the same order, the values of `COc1ccc(-c2oc3cc(OC)cc(OC)c3c(=O)c2O)cc1` are more than 20 µM and more than 10000 nM.
Compound `COc1ccc([C@@]23Oc4cc(OC)cc(OC)c4[C@]2(OC)[C@H](O)C[C@H]3c2ccccc2)cc1` registered an ED50 in series [1] of more than 20 µM. In addition, the EC50 with HT-29 (Homo sapiens, HT-29) is more than 10000 nM.
`COc1cc(OC)c2c(c1)O[C@@]1(c3ccc4c(c3)OCO4)[C@H](c3ccccc3)C[C@@H](O)[C@@]21OC`: the ED50 in series [1] was more than 20 µM. Besides, the CC50 in series [2] is more than 50 µM. Moreover, the EC50 in the series with HT-29 (Homo sapiens, HT-29) is 960 nM.
For `COC(=O)[C@H]1[C@@H](O)[C@@]2(OC)c3c(OC)cc(OC)cc3O[C@@]2(c2ccc3c(c2)OCO3)[C@@H]1c1ccccc1`, in that order: more than 20 µM, more than 50 µM and 4700 nM.
In the same order, the values of `COc1cc(OC)c2c(c1)O[C@@]1(c3ccc4c(c3)OCO4)[C@H](c3ccccc3)C[C@@H](O)[C@@]21O` are 0.33 µM, more than 50 µM and 6.7 nM.
`COC(=O)[C@H]1[C@@H](OC=O)[C@@]2(O)c3c(OC)cc(OC)cc3O[C@@]2(c2ccc(OC)cc2)[C@@H]1c1ccccc1`: the ED50 in series [1] is more than 20 µM. Further, in series [2], the CC50 was more than 50 µM. Besides, the EC50 with HT-29 (Homo sapiens, HT-29) turned out to be 19 nM.
On to `COc1ccc([C@]23Oc4cc(OC)cc(OC)c4[C@](O)(C2O)[C@@H](c2ccccc2)[C@@H]3C(=O)NCCCCNC(=O)/C(C)=C/CO)cc1` (stereo in doubt; 1) [listing 1 of 2 here], for which the EC50 with HT-29 was more than 10000 nM.
In turn, `COc1ccc([C@]23Oc4cc(OC)cc(OC)c4[C@](O)(C2O)[C@@H](c2ccccc2)[C@@H]3C(=O)NCCCCNC(=O)/C(C)=C/CO)cc1` (stereo in doubt; 1) [listing 2 of 2 here] had an ED50 in series [1] of more than 20 µM.
As to `COc1ccc([C@]23Oc4cc(OC)cc(OC)c4[C@](O)(C2O)[C@@H](c2ccccc2)[C@@H]3C(=O)NCCCCNC(=O)/C(C)=C/CO)cc1` (stereo in doubt; 2) [listing 1 of 2 here], in series [2], the CC50 was more than 50 µM. Besides, the EC50 in the series with HT-29 was found to be 460 nM.
`COc1ccc([C@]23Oc4cc(OC)cc(OC)c4[C@](O)(C2O)[C@@H](c2ccccc2)[C@@H]3C(=O)NCCCCNC(=O)/C(C)=C/CO)cc1` (stereo in doubt; 2) [listing 2 of 2 here] had an ED50 in series [1] of 2.4 µM.
Turning to `COC(=O)[C@H]1[C@@H](O)[C@@]2(O)c3c(OC)cc(OC)cc3O[C@@]2(c2ccc(OC)cc2)[C@@H]1c1ccccc1` [AGLAFOLIN], the ED50 in series [1] is more than 20 µM. Besides, the CC50 in series [2] was more than 50 µM. For the same compound, the EC50 in the series with HT-29 (Homo sapiens, HT-29) was 12 nM.
In the case of `CC(C)=C[C@H](O)[C@@H](O)[C@@H](CO)[C@H]1CC[C@@]2(C)[C@@H]3CC[C@H]4C(C)(C)[C@@H](O)CC[C@@]45C[C@@]35CC[C@]12C` [ARGENTEANOL], the ED50 in series [1] is more than 20 µM. For the same compound, the EC50 with HT-29 (Homo sapiens, HT-29) was more than 10000 nM.
In the same order, the values of `CC1(C)[C@H](O)CC[C@]2(C)[C@H]3CC[C@@H]4[C@@H]([C@]5(C)CCC(=O)O5)CC[C@@]4(C)[C@]3(C)CC[C@@H]12` [CABRALEAHYDROXYLACTONE] are more than 20 µM and more than 10000 nM.
With `COc1ccc([C@@]23Oc4cc(OC)cc(OC)c4[C@]2(O)[C@H](O)[C@H](C(N)=O)[C@H]3c2ccccc2)cc1` [DIDESMETHYLROCAGLAMIDE], the ED50 in series [1] is more than 20 µM. For the same compound, the CC50 in series [2] was more than 50 µM. In the series on HT-29 (Homo sapiens, HT-29), the EC50 was 21 nM.
The compound `CC1=CC(O)N(CCCCNC(=O)/C=C/c2ccccc2)C1=O` (configuration not stated) [GIGANTAMIDE A] displayed an ED50 in series [1] of more than 20 µM. Also, the EC50 with HT-29 (Homo sapiens, HT-29) is more than 10000 nM.
For `CC(=O)O[C@H]1C(=O)[C@@]2(C)[C@H]([C@H](OC(=O)c3ccccc3)[C@]3(O)C[C@H](OC(=O)[C@H](O)[C@@H](NC(=O)c4ccccc4)c4ccccc4)C(C)=C1C3(C)C)[C@]1(OC(C)=O)CO[C@@H]1C[C@@H]2O` [PACLITAXEL], the CC50 in series [2] turned out to be 23 µM. Besides, the EC50 with HT-29 (Homo sapiens, HT-29) came to 1 nM.
Regarding `CC(C)=CC(=O)[C@@H](O)[C@@H](C)[C@H]1CC[C@@]2(C)[C@@H]3CC[C@H]4C(C)(C)[C@@H](O)CC[C@@]45C[C@@]35CC[C@]12C` [PERVIRIDISINOL A], in series [1], the ED50 was more than 20 µM. In addition, the EC50 in the series on HT-29 (Homo sapiens, HT-29) was more than 10000 nM.
In the same order, the values of `CC(C)=C[C@H]1OC[C@@H]([C@H]2CC[C@@]3(C)[C@@H]4CC[C@H]5C(C)(C)[C@@H](O)CC[C@@]56C[C@@]46CC[C@]23C)[C@@H]1O` [PERVIRIDISINOL B] are more than 20 µM and more than 10000 nM.
In the same order, the values of `C=C(CC[C@@H](CO)[C@H]1CC[C@@]2(C)[C@@H]3CC[C@H]4[C@H](C)[C@@H](O)CC[C@@]45C[C@@]35CC[C@]12C)C(C)C` [PERVIRIDISINOL C] are more than 20 µM and more than 10000 nM.
As to `COc1ccc([C@@]23Oc4cc(OC)cc(OC)c4[C@]2(O)[C@H](O)[C@H](C(=O)N(C)C)[C@H]3c2ccccc2)cc1` [ROCAGLAMIDE], the CC50 in series [2] was more than 50 µM. In addition, in the series with HT-29 (Homo sapiens, HT-29), the EC50 was determined as 5 nM.
As for `COc1ccc([C@@]23Oc4cc(OC)cc(OC)c4[C@]2(O)[C@H](O)C[C@H]3c2ccccc2)cc1` [ROCAGLAOL], the ED50 in series [1] amounted to 0.005 µM. The CC50 in series [2] was more than 50 µM. Besides, in the series with HT-29 (Homo sapiens, HT-29), the EC50 is 0.7 nM.
Compound `COc1cc2ccc(=O)oc2cc1O` [SCOPOLETIN] had an ED50 in series [1] of more than 20 µM. In the series with HT-29 (Homo sapiens, HT-29), the EC50 is more than 10000 nM.

Source of the values: ChEMBL document CHEMBL2331500, “Bioactive flavaglines and other constituents isolated from Aglaia perviridis” (J Nat Prod, 2013).
